Assay outcomes from PubChem BioAssay.
CHT block: inhibitors of human choline transporter CHT; B-score at 10 µM; CHT-expressing cells, membrane potential dye, choline response; hits give low values; 0.86% of 310,000 active; AID 488975;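 active = B-score over 3 SD under the library average, and starting fluorescence ratio not unusually high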;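 note: choline stimulus applied at its EC90 after an EC20 pre-addition; B-score computed on integrated fluorescence ratio after choline addition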
Target sequence (Q9GZV3 whole entry, looked up): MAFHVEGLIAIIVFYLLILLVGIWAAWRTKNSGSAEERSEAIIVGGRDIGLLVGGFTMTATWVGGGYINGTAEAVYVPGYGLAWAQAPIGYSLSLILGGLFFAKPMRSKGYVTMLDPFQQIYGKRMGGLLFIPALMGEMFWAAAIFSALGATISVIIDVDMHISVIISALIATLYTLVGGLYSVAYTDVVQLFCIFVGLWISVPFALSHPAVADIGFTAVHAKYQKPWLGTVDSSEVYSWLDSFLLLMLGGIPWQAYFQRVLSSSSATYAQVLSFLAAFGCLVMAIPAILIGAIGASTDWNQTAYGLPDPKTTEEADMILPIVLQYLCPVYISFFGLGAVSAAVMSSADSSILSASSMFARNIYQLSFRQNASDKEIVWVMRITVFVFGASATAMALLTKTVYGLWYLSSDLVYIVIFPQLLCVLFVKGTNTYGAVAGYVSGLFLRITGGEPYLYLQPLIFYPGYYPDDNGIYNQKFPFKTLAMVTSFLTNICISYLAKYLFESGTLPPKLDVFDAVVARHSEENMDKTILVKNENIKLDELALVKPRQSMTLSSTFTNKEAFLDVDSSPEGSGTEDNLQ
CHT PAM: human CHT allosteric activation; Q9GZV3; CHT-expressing cells, membrane potential dye, choline EC20; hits give high values; LV-AA mutant CHT in HEK293 cells; B-score at 10 µM; 0.49% of 310,000 active;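 active = initial fluorescence not abnormally high and integrated response B-score, plate-corrected, over 3 SD above library mean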
KCC2 mod: modulates chloride dependent transport by human KCC2 | AID 1456 | KCC2 cells, thallium flux FluoZin-2 fluorescence | B-score of Tl+ flux slope (higher = more flux/activation; lower = inhibition) at 10 µM | Q9H2X9 | 2.2% of 190,000 active;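 active = thallium flux slope and its plate-corrected score both differing from the plate sample mean at a set confidence after two filtering rounds, in either direction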;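 note: slope of fluorescence scaled to starting intensity during 10 to 20 s after thallium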
Rad51 HR inh: blocks human Rad51 in homologous recombination | 0.085% of 200,000 active | Q06609 | hRad51 DNA strand exchange, fluorescence dequenching | inhibition, % at 10 µM;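 active = inhibition above 40% at the single screening dose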;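 note: 0% = DMSO control wells and 100% = blanks with heterologous ssDNA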
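Material: Human Rad51 nucleoprotein filaments preassembled on unlabelled ssDNA | Also added: Labelled 47-mer dsDNA for strand exchange | Dosing: Single dose, 10 µM final compound | Schedule: 30-min compound preincubation and 15-min exchange, both room temperature | Technique: Fluorescence dequenching at 485/520 nm | Measure: Percent inhibition relative to plate controls and blanks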
Active calls of the source: *; i = inactive; · = no result shown. Rows were chosen to be rich in hits. Some 2.6% of all compounds tested hit in one or more screens of this group.

SMILES | CHT block | CHT PAM | KCC2 mod | Rad51 HR inh
COc1ccc(NS(=O)(=O)c2ccc(NC(=O)C(CCSC)NC(N)=O)cc2)cc1 (stereo not drawn) | i | i | 1.26 | 41.7*
COc1ccc(-c2ccc(-c3noc(-c4ccccc4C)n3)c(OC)n2)cc1 | i | i | · | -1.2
CC(C)CCN(N=O)[C@@H](Cc1ccccc1)CN(N=O)[C@@H](Cc1ccccc1)CN(C)N=O | i | i | -4.12* | 3.3
CC(OC(=O)c1cc(Br)ccc1O)C(=O)Nc1ccc(S(=O)(=O)N2CCCC2)cc1 (stereo not drawn) | i | i | · | ·
CC(C)(C)c1cc(C(=O)N/N=C/c2ccccc2O)n(-c2ccccc2)n1 | i | i | -1.32 | -0.8
COc1ccc(CC(=O)Nc2cc(Cl)ccc2C(=O)O)cc1 | i | i | -1.15 | 16.1
C=CCn1c(-c2cccs2)nc2ccccc21 | i | i | -1.14 | 9.9
Cc1nc(N2CCN(C(=O)COc3ccccc3)CC2)c2c(C)c(C)sc2n1 | -7.53* | i | · | 3.4
CC(C)CC(=O)Nc1ccc(-c2nnn(CC(=O)NCc3ccco3)n2)cc1 | i | i | -0.0139 | 22.8
COc1ccc(-c2sc(Nc3ccccc3)n[n+]2-c2ccc(F)cc2)c(C)c1C | -5.43* | i | · | ·
CC(=O)c1cccc(NC(=O)c2cc(=O)[nH]c3ccccc23)c1 | i | i | · | ·
CSc1ccc(CN(C)C(=O)C(Cc2ccccc2)NC(=O)c2ccccc2)cc1 (stereo not drawn) | i | i | · | ·
CCn1c(C)nnc1SCC(=O)Nc1ccc(Cl)cc1 | i | i | · | ·
CS(=O)(=O)OCCCCOS(C)(=O)=O | i | i | · | -0.7
CCCOc1nc2c(c(=O)n(C)c(=O)n2C)n1C | i | i | -0.0582 | -6.1
Cn1c(C(=O)NCCCN2CCOCC2)cc2c(=O)n(C)c3ccccc3c21 | i | i | -0.747 | 0.6
CCOC(=O)c1c(C)nc2sc3c(=O)n(-c4ccc(C(C)=O)cc4)cnc3c2c1-c1ccc(OC)cc1 | i | i | · | 14.4
Cc1cc([N+](=O)[O-])ccc1NC(=S)NC(=O)Cc1ccccc1 | i | i | 8.51* | ·
COc1cc(/C=C2/C(=O)NN(c3ccc(F)cc3)C2=O)cc(Cl)c1O | -4.95* | i | · | ·
COc1ccc(C(=O)NC(Cn2ccnc2)C(C)(C)C)cc1OC1CCN(C(C)C)CC1 (stereo not drawn) | -8.71* | i | · | ·
COc1ccc(OCc2nnc(SCC(=O)c3c(N)n(C)c(=O)n(C)c3=O)n2-c2ccccc2F)cc1 | i | i | -0.0351 | -4.5
O=C(NNC(=O)c1sccc1-n1cccc1)c1ccc(Cl)cc1 | i | i | 15.1* | -7.7
CC[n+]1c(/C=C/c2ccc(N(C)C)cc2)ccc2ccccc21 | i | i | 0.206 | 24.4
O=C(Nc1ccccc1)N1CCN(CCc2ccccc2)CC1 | i | i | 0.261 | -0.9
Cc1[nH]n(-c2ccccc2)c(=O)c1C=Nc1ccc(S(=O)(=O)N(C)C)cc1 | i | i | 0.117 | 1.9
SMILES | CHT block | CHT PAM | KCC2 mod | Rad51 HR inh
COCC(=O)N(C)c1nnc(-c2cnccn2)s1 | i | i | 0.303 | 12.0
CC1CCCCC1NC(=S)Nc1ccc(Cl)cc1Cl (stereo not drawn) | i | i | 1.65 | 40.7*
O=C(NCc1ccc(-c2nc3ccccc3s2)cc1)c1ccco1 | i | i | 0.614 | 2.4
COc1ccc(C(=O)NCCOC(C)C)cc1OC1CCN(C(C)=O)CC1 | i | i | · | ·
O=C(CN1C(=O)/C(=C/c2ccccc2)SC1=S)N1CCN(CCc2ccccn2)CC1 | i | i | · | ·
O=C(NCC(=O)N1CCC2(CC1)NCCc1[nH]cnc12)c1ccc(F)cc1 | i | i | · | ·
CCn1cc(/C=N/NS(=O)(=O)c2ccc(OC)cc2)c(C)n1 | i | i | 0.19 | 45.4*
NS(=O)(=O)c1ccc(NC(=O)COc2ccc(S(=O)(=O)N3CCCC3)cc2)cc1 | i | i | · | ·
CCOc1ccc(S(=O)(=O)NC(Cc2c[nH]c3ccccc23)C(=O)O)cc1 (stereo not drawn) | i | i | · | ·
CCCCn1c(N)c(C(=S)NC(=O)CC(C)(C)C)c(=O)n(C)c1=O | i | i | 28.1* | -1.2
Cc1ccc(C(=O)Nc2c(-c3cccs3)nc3cc(C)ccn23)cc1 | i | i | · | 4.3
CCOC(=O)C1CCCN(S(=O)(=O)c2ccc(OC)cc2)C1 (stereo not drawn) | i | i | 1.47 | 46.0*
Cc1cc(SCC(=O)c2cccs2)n2nc(C)c(-c3ccccc3)c2n1 | i | i | -0.346 | -0.5
C/C(=N\NC(=O)c1ccccc1O)c1ccc(Br)s1 | i | i | 10.9* | -0.1
Cc1ccccc1C(=O)NNC(=O)C(=O)Nc1cccc(Cl)c1C | i | i | 45.5* | -1.8
COc1cc(NC(=O)C(=O)NNC(=O)C2CCCCC2)c(OC)cc1Cl | i | i | 51* | 6.3
CC12CCC(C(=O)N(CSC(=S)N/N=C\c3ccccc3)C1=O)C2(C)C (stereo not drawn) | i | i | 22.8* | ·
CCOC(=O)c1c(N)sc2c1CCN(CCc1ccccc1)C2 | i | 8.06* | · | ·
O=C(CSc1ncnc2sc3c(c12)CCC3)Nc1ccccc1C(=O)O | i | i | -0.00455 | -28.8
Oc1ccccc1CNc1ccc(Br)cn1 | i | i | 19.6* | -2.0
COC(=O)c1c(C)[nH]c(C)c1C(=O)c1ccccc1Cc1ccccc1 | i | i | · | -9.3
CCOC(=O)c1cc(-c2ccncc2)nc2c1c(C)nn2C | i | i | -0.212 | -4.3
O=C(Nc1nccs1)C1CCN(S(=O)(=O)c2ccccc2)CC1 | i | i | · | ·
Cc1cc(CN(C)C(=O)CC2C(=O)NCCN2Cc2ccc(-c3ccccc3)cc2)on1 (stereo not drawn) | i | i | · | ·
CCCCCCn1c(CN2CCC(C)CC2)nc2c1c(=O)n(C)c(=O)n2C | i | i | 0.895 | -1.3
SMILES | CHT block | CHT PAM | KCC2 mod | Rad51 HR inh
O=c1cc(-c2ccccc2)oc2ccc(O)cc12 | i | i | -0.162 | 3.7
C/C(=N\NC(=S)NC(C)C)c1ccc(Cl)s1 | i | i | 24.2* | 3.8
COc1cccc2sc(Nc3nnc(-c4cccs4)o3)nc12 | i | i | 57.9* | -5.9
Cc1c(Cl)cccc1NC(=O)C(=O)NNC(=O)c1ccccc1F | i | i | 88.5* | -1.2
CCn1cc(CN2CCCC(C(=O)Nc3ccc(-c4cscn4)cc3)C2)c(C)n1 (stereo not drawn) | i | i | · | ·
CN(C)CCSc1nc(N)c2c3c(sc2n1)CN(C)CC3 | -8.01* | i | 0.327 | 10.4
COCCCN1C(=O)C(=O)/C(=C(/O)c2ccc(C)cc2)C1/C=C/c1ccccc1 (stereo not drawn) | i | i | -0.647 | 1.8
COc1cc(C)c(CN2CCC(n3nccc3NC(=O)C3CCOC3)CC2)cc1C (stereo not drawn) | i | i | · | ·
CC(C)n1c(O)c(N=Nc2ccc(Cl)nn2)c2ccccc21 | i | i | 10.5* | -91.3
